Source: article PMC8542630 (Cell chemical biology, 2021)

Tests used:
[1] = target: T1, GFP-Sc-Dyn AAA3 E/Q (E2488Q) (Saccharomyces cerevisiae, UniProt P36022, E2488Q); assay: Microscale thermophoresis; format: binding, S. cerevisiae
GFP-Sc-Dyn [2] = target: T2, GFP-Sc-Dyn (Saccharomyces cerevisiae, UniProt P36022); assay: Microscale thermophoresis; format: binding, S. cerevisiae; settings: for FNorm, GFP-Sc-Dyn (MST) / ΔFNorm, GFP-Sc-Dyn (MST): mean ± SD; for FNorm, GFP-Sc-Dyn (MST): n=3; for ΔFNorm, GFP-Sc-Dyn (MST): absence of AMPPNP, n=5
Mm-VCP/p97 = Mm-VCP/p97 (Mus musculus, UniProt Q01853); assay: NADH-coupled steady-state ATPase assay, Mm-VCP/p97; format: biochemical, M. musculus
Sc-DynGST = Sc-DynGST (Saccharomyces cerevisiae, UniProt P36022); assay: Single-molecule motility assay; format: biochemical, S. cerevisiae
[3] = target: GFP-Sc-Dyn V2391S/M2732S (AAA3_V-S/AAA4_M-S) (Saccharomyces cerevisiae, UniProt P36022, M2732S/V2391S); assay: Microscale thermophoresis; format: binding
[4] = target: T1, GFP-Sc-Dyn AAA3 E/Q (E2488Q); assay: NADH-coupled steady-state ATPase assay, GFP-Sc-Dyn AAA3 E/Q mutant; format: biochemical, S. cerevisiae
[5] = target: GFP-Sc-Dyn AAA3 E/Q (E2488Q); assay: as above; format: biochemical, S. cerevisiae; settings: 1 mM MgATP, n=3
[6] = target: GFP-Sc-Dyn AAA1 E/Q (E1849Q) (Saccharomyces cerevisiae, UniProt P36022, E1849Q); assay: Microscale thermophoresis; format: binding, S. cerevisiae
[7] = target: GFP-Sc-Dyn AAA4 E/Q (E2819Q) (Saccharomyces cerevisiae, UniProt P36022, E2819Q); assay: Microscale thermophoresis; format: binding, S. cerevisiae
[8] = target: Sc-Dyn-lysoMut (AAA1 E/Q) (Saccharomyces cerevisiae, UniProt P36022, E1849Q); assay: Microscale thermophoresis; format: binding, S. cerevisiae
Xl-katanin = Xl-katanin (Xenopus laevis, UniProt Q9PUL2); assay: NADH-coupled steady-state ATPase assay, Xl-katanin; format: biochemical, X. laevis
In short: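 Recombinant Xl-katanin (50 nM; E. coli, MBP-trap, MonoQ and gel filtration) in 25 mM K-HEPES pH 7.5, 70 mM KCl, 20 mM (NH4)2SO4, 5 mM MgCl2, 2.5 mM DTT, 0.01% Triton X-100 plus NADH-coupled regeneration mix. After 10 min RT preincubation with test compound, MgATP started the reaction. The fluorescence decrease rate (340/440 nm) was converted to ATPase rate using an ADP standard curve.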

Hs-FIGL1 = target: T3, Hs-FIGL1 (Homo sapiens, UniProt Q6PIW4); assay: NADH-coupled steady-state ATPase assay, Hs-FIGL1; format: biochemical, H. sapiens
T3 sequence (Q6PIW4 288-674): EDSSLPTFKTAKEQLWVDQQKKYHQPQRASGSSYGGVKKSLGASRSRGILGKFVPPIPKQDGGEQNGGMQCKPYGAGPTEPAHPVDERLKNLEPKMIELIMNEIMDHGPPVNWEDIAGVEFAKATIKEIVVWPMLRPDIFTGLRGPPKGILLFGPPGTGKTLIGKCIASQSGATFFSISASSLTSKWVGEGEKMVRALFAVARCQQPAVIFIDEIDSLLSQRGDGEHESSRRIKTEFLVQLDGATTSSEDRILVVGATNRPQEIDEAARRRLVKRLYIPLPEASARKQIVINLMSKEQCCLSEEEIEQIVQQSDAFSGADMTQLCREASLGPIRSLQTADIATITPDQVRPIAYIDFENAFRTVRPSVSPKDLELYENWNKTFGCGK
In short: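 Recombinant Hs-FIGL1 (50 nM; E. coli-expressed) in 25 mM Na-MES pH 6.5, 70 mM KOAc, 20 mM (NH4)2SO4, 5 mM Mg(OAc)2, 1 mM TCEP, 0.01% Triton X-100, with NADH/PEP/pyruvate kinase/lactate dehydrogenase coupling system. Protein preincubated 10 min at RT with test compound, then MgATP added. NADH fluorescence (ex 340, em 440 nm) slope converted to ATPase rate with an ADP standard curve.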

GFP-Sc-Dyn [9] = target: T2, GFP-Sc-Dyn; assay: Microtubule gliding assay; format: biochemical, S. cerevisiae; settings: 25 μM compound
GFP-Sc-Dyn [10] = target: T2, GFP-Sc-Dyn; assay: NADH-coupled steady-state ATPase assay, GFP-Sc-Dyn basal ATPase; format: biochemical, S. cerevisiae
[11] = single-molecule, 0-50 μM compound
[12] = 1% DMSO, 1 mM Mg-ATP, mean ± SD

Chain of Mm-VCP/p97 (Q01853 whole entry): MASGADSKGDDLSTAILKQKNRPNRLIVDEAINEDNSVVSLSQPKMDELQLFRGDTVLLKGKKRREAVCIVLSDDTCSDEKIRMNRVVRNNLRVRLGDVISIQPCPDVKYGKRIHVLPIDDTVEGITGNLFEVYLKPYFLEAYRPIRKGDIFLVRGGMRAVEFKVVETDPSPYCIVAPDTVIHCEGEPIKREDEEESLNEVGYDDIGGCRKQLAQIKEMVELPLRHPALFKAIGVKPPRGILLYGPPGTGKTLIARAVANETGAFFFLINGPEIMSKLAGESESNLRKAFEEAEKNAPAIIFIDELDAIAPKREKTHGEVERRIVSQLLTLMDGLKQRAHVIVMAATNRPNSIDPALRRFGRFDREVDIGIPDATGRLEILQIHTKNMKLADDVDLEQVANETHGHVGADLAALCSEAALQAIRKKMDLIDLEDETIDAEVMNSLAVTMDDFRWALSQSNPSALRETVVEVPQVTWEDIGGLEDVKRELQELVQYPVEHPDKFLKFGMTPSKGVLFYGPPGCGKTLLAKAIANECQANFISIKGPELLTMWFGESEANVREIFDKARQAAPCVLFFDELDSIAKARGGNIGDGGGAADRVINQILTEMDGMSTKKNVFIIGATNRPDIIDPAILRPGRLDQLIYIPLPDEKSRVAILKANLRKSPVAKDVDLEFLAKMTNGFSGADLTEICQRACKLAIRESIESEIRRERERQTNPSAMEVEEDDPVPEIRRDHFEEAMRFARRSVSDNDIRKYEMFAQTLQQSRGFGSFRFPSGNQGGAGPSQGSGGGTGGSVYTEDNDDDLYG
Chain of Xl-katanin (Q9PUL2 whole entry): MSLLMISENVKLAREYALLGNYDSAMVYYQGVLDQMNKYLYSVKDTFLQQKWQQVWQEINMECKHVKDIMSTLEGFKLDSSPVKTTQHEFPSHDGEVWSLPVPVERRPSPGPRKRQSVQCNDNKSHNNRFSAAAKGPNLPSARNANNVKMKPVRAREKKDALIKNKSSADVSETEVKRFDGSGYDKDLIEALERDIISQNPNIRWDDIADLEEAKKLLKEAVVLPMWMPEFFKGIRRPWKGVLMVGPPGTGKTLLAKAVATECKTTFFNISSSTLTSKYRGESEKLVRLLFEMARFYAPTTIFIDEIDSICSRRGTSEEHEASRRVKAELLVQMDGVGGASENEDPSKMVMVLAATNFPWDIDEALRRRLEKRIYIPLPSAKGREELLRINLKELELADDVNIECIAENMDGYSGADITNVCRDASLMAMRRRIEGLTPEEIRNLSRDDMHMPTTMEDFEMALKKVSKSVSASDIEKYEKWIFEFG

**Q.** What does the source list for `N#Cc1c(C2(c3ccc(Cl)cc3)CC2)nn2c(=O)c(Oc3cccc(Br)c3)c[nH]c12` [compound 20, 6-(3-bromophenoxy)-2-[1-(4-chlorophenyl)cyclopropyl]-7-oxo-4H-pyrazolo[1,5-a]pyrimidine-3-carbonitrile]?
**A.** EC50 [1]: 87 ± 104 µM; Hill slope, binding to AAA3 E/Q mutant (MST) ([1]; mean ± 95% CI, n=4): 0.8 ± 0.3; FNorm, GFP-Sc-Dyn (MST) (GFP-Sc-Dyn [2]; 12.5 μM compound, AMPPNP 100 μM): 0.8 ± 2; FNorm, GFP-Sc-Dyn (MST) (GFP-Sc-Dyn [2]; 12.5 μM compound, AMPPNP 1 mM): 1.9 ± 1.2; ΔFNorm, GFP-Sc-Dyn (MST) (GFP-Sc-Dyn [2]; 12.5 μM compound): 3.0 ± 5.0; FNorm, GFP-Sc-Dyn (MST) (GFP-Sc-Dyn [2]; 25 μM compound, AMPPNP 100 μM): 2.4 ± 2.3; FNorm, GFP-Sc-Dyn (MST) (GFP-Sc-Dyn [2]; 25 μM compound, AMPPNP 1 mM): 0.1 ± 1; ΔFNorm, GFP-Sc-Dyn (MST) (GFP-Sc-Dyn [2]; 25 μM compound): 6.7 ± 5.2; ΔFNorm lower than that of the WT control (GFP-Sc-Dyn [2]; 50 μM compound 20, AMPPNP 1 mM): ~ 93%; FNorm, GFP-Sc-Dyn (MST) (GFP-Sc-Dyn [2]; 50 μM compound, AMPPNP 100 μM): 9.3 ± 2.3; FNorm, GFP-Sc-Dyn (MST) (GFP-Sc-Dyn [2]; 50 μM compound, AMPPNP 1 mM): 1.2 ± 2; ΔFNorm, GFP-Sc-Dyn (MST) (GFP-Sc-Dyn [2]; 50 μM compound): 16 ± 2.8; EC50 (GFP-Sc-Dyn [2]; EC50, binding to GFP-Sc-Dyn (MST), mean ± 95% CI, n=9, Figures 5D-E): 70 ± 31 µM; EC50 (GFP-Sc-Dyn [2]; EC50, binding to WT GFP-Sc-Dyn (MST), mean ± 95% CI, n=4, Figure 5N, compared with V2391S/M2732S mutant): 36 ± 7.8 µM; Hill slope, binding to GFP-Sc-Dyn (MST) (GFP-Sc-Dyn [2]; mean ± 95% CI, n=9): 1.7 ± 0.6; Reduction of ATPase activity, Mm-VCP (Mm-VCP/p97; 20 μM, 1 mM MgATP): < 25%; Percent steady-state ATPase activity, Mm-p97 (Mm-VCP/p97; compound 20 μM, mean ± SD, n=3): 99 ± 7.9%; EC50 (Sc-DynGST): 12.7 ± 2.5 µM; Pausing during processive runs (in words) (Sc-DynGST; single-molecule): no significant pausing; Effect on dynein processivity (run length) (in words) (Sc-DynGST; [11]): little to no effect; Effect on dynein velocity (in words) (Sc-DynGST; [11]): little to no effect; EC50 [3]: > 100 µM; IC50 [4]: 8.2 ± 1.4 µM; IC50 fold lower than that of GFP-Sc-Dyn, AAA3 E/Q mutant [5]: ~ 2 fold; EC50 [6]: 73 ± 114 µM; Hill slope, binding to AAA1 E/Q mutant (MST) ([6]; mean ± 95% CI, n=4): 1.3 ± 0.9; EC50 [7]: > 200 µM; EC50 [8]: 34 ± 11 µM; Reduction of ATPase activity, Xl-katanin (Xl-katanin; 20 μM, 1 mM MgATP): < 25%; Percent steady-state ATPase activity, Xl-katanin (Xl-katanin; compound 20 μM, mean ± SD, n=3): 76 ± 9.0%; Percent steady-state ATPase activity, Hs-FIGL (Hs-FIGL1; compound 20 μM, mean ± SD, n=3): 15 ± 11%; inhibition at 20 µM (Hs-FIGL1; read-out: Inhibition of ATPase activity, Hs-FIGL1): ~85%; Time until most microtubules become immotile (GFP-Sc-Dyn [9]): ≤ 30 min; Microtubule gliding velocity, 30 minutes after treatment (GFP-Sc-Dyn [9]; [12]): 3 ± 5; Microtubule gliding velocity, immediately after treatment (GFP-Sc-Dyn [9]; [12]): 35 ± 19; IC50 (GFP-Sc-Dyn [10]): 14 ± 1 µM
